Laboratory results from ChEMBL document CHEMBL4765495, “Semisynthesis and Biological Evaluation of Platencin Thioether Derivatives: Dual FabF and FabH Inhibitors against MRSA” (ACS Med Chem Lett, 2021).
In brackets after ≈: the same amount, converted by molar mass. Activity calls are given as the source filed them. The calls are words filed in the database; no cut-off is given here.

Legend:
Escherichia coli [1] = test: Binding affinity to His6-tagged Escherichia coli FabH expressed in Escherichia coli BL21 (DE3) assessed as decrease in melting temperature at 10 uM by SYPRO orange based differential scanning fluorimetry
Procedure, shortened: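 Purified E. coli FabH melting curves were recorded with and without ligand by thermal-shift fluorometry in 1.0 M Tris-HCl, pH 6.8, a buffer chosen from seven screened. ΔTm was taken from the Tm shift; n = 4.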

Staphylococcus aureus [2] = test: Antibacterial activity against methicillin sensitive Staphylococcus aureus assessed as inhibition of bacterial growth measured after 16 hrs by agar plate dilution method; format: functional
Procedure, shortened: (§1)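 Clinical MSSA and MRSA strains isolated from local hospitals; MIC determined by plate dilution; data from at least two independent experiments.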

[3] = target: T1, 3-oxoacyl-[acyl-carrier-protein] synthase 2 (Staphylococcus aureus) (UniProt Q5TKS0); test: Binding affinity to His6-tagged Staphylococcus aureus FabF expressed in Escherichia coli BL21 (DE3) assessed as decrease in melting temperature at 10 uM by SYPRO orange based differential scanning fluorimetry
T1 sequence (whole entry): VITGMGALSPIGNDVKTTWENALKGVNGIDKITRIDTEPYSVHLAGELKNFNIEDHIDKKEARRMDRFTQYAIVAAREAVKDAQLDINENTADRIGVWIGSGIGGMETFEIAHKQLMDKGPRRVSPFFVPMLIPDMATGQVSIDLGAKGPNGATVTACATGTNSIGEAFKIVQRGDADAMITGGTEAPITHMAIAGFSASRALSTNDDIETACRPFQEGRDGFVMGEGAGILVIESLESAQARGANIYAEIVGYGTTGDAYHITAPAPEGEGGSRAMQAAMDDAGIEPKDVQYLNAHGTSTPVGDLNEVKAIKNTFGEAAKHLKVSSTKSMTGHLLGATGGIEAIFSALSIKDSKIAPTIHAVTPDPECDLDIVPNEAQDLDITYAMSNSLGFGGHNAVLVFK
Procedure, shortened: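 S. aureus FabF melting curves were measured by DSF in 20 mM HEPES, 180 mM NaCl, pH 7.5, a buffer selected by screening seven buffers. ΔTm was derived from the melting-temperature shift caused by ligand; n = 4.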

Staphylococcus aureus [4] = test: Antibacterial activity against methicillin resistant Staphylococcus aureus infected in C57BL/6J mouse model of peritonitis assessed as bacterial load in kidney at 10 mg/kg, ip administered at 1 and 5 hrs post infection; format: functional, organism-based
Procedure, shortened: (§2)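 Female C57BL/6J mice infected intraperitoneally with 1.5–2.0 × 10^7 CFU MRSA in 5% w/v hog gastric mucin; n = 5 per group; intraperitoneal treatment at 10 mg/kg at 1 and 5 h post-infection; vancomycin 10 mg/kg as control; survival and kidney bacterial load recorded.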

Staphylococcus aureus [5] = test: Antibacterial activity against Staphylococcus aureus ATCC 29213 assessed as inhibition of bacterial growth measured after 16 hrs by agar plate dilution method; format: functional
Procedure, shortened: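 MIC determined by plate dilution against the reference strain; values from at least two independent experiments.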

Staphylococcus aureus [6] = test: Antibacterial activity against methicillin resistant Staphylococcus aureus infected in C57BL/6J mouse model of peritonitis assessed as mouse survival by measuring number of mouse at 10 mg/kg, ip administered at 1 and 5 hrs post infection relative to control; format: functional; procedure, shortened: as §2
Staphylococcus aureus [7] = test: Antibacterial activity against methicillin resistant Staphylococcus aureus assessed as inhibition of bacterial growth measured after 16 hrs by agar plate dilution method; format: functional; procedure, shortened: as §1
Staphylococcus aureus [8] = test: Antibacterial activity against macrolide, lincomycin, telithromycin resistant and cipro-bay susceptible, methicillin-resistant Staphylococcus aureus assessed as bacterial growth inhibition; format: functional
Staphylococcus aureus [9] = test: Antibacterial activity against methicillin resistant and macrolide, lincomycin, telithromycin, cipro-bay susceptible Staphylococcus aureus assessed as bacterial growth inhibition; format: functional
Staphylococcus aureus [10] = test: Antibacterial activity against methicillin, fusidic-acid, macrolide resistant and lincomycin, telithromycin, cipro-bay susceptible Staphylococcus aureus assessed as bacterial growth inhibition; format: functional
Staphylococcus aureus [11] = test: Antibacterial activity against methicillin, macrolide, lincomycin, telithromycin, cipro-bay resistant Staphylococcus aureus assessed as bacterial growth inhibition; format: functional
Staphylococcus aureus [12] = test: Inhibition of Staphylococcus aureus FabH A81V/A111T mutant assessed as bacterial growth inhibition measured after 18 hrs by resazurin dye based broth dilution assay
Procedure, shortened: (§3)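 S. aureus strains carrying point mutations in the FabH active site; MIC determined by broth dilution; data from at least two independent experiments.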

Staphylococcus aureus [13] = test: Antibacterial activity against methicillin resistant Staphylococcus aureus assessed as inhibition of bacterial growth measured after 18 hrs in presence of 10% human serum by resazurin dye based broth dilution assay; format: functional
Staphylococcus aureus [14] = test: Antibacterial activity against methicillin resistant Staphylococcus aureus infected in C57BL/6J mouse model of peritonitis assessed as mouse survival when infected with 2.5x10^7 CFU bacteria at 10 mg/kg, ip administered at 1 and 5 hrs post infection; format: functional, organism-based
Procedure, shortened: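 Female C57BL/6J mice given a higher intraperitoneal MRSA inoculum of 2.5 × 10^7 CFU; intraperitoneal treatment at 1 and 5 h post-infection; survival recorded.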

Escherichia coli [15] = test: Binding affinity to His6-tagged Escherichia coli FabF C163Q mutant expressed in Escherichia coli BL21 (DE3) assessed as stoichiometry ratio measured after 200 sec by isothermal titration calorimetry
Procedure, shortened: (§4)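 Ligands were dissolved in PBS (10 mM, pH 7.4) and titrated into E. coli FabF(C163Q) in the same buffer. Protein was at 12 or 14 μM and ligand at 250 μM. Thermodynamic parameters (ΔH, ΔS, ΔG, Kd, n) were calculated from the heat of binding. Runs were done at least three times; one representative run was used.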

Staphylococcus aureus [16] = test: Antibacterial activity against methicillin resistant Staphylococcus aureus infected in C57BL/6J mouse model of peritonitis assessed as mouse survival at 10 mg/kg, ip administered at 1 and 5 hrs post infection; format: functional, organism-based; procedure, shortened: as §2
Escherichia coli [17] = test: Binding affinity to His6-tagged Escherichia coli FabF C163Q mutant expressed in Escherichia coli BL21 (DE3) assessed as change in enthalpy measured after 200 sec by isothermal titration calorimetry; procedure, shortened: as §4
[18] = Binding affinity to His6-tagged Escherichia coli FabF C163Q mutant expressed in Escherichia coli BL21 (DE3) assessed as binding constant measured after 200 sec by isothermal titration calorimetry; procedure, shortened: as §4
Escherichia coli [19] = test: Antibacterial activity against Escherichia coli harboring delta tolC mutant assessed as inhibition of bacterial growth measured after 16 hrs by agar plate dilution method; format: functional
Escherichia coli [20] = test: Binding affinity to His6-tagged Escherichia coli FabF C163Q mutant expressed in Escherichia coli BL21 (DE3) assessed as change in entropy measured after 200 sec by isothermal titration calorimetry; procedure, shortened: as §4
[21] = Inhibition of Staphylococcus aureus FabB/FabF
Escherichia coli [22] = test: Binding affinity to His6-tagged Escherichia coli FabF C163Q mutant expressed in Escherichia coli BL21 (DE3) assessed Gibbs free energy change measured after 200 sec by isothermal titration calorimetry; procedure, shortened: as §4
[23] = Inhibition of Staphylococcus aureus FabH
Enterococcus faecalis = test: Antibacterial activity against Enterococcus faecalis ATCC 29212 assessed as inhibition of bacterial growth measured after 16 hrs by agar plate dilution method; format: functional
Staphylococcus aureus [24] = test: Inhibition of Staphylococcus aureus FabH A81V mutant assessed as bacterial growth inhibition measured after 18 hrs by resazurin dye based broth dilution assay; procedure, shortened: as §3

## C=CCSC1=C[C@]23CCC(C[C@H]2[C@](C)(CCC(=O)Nc2c(O)ccc(C(=O)O)c2O)C1=O)C(=C)C3 (single isomer, unassigned)
Escherichia coli [1]
  Activity: Active
Staphylococcus aureus [2]
  MIC: 1 µg/mL (≈ 2.01 µM)
[3]
  Activity: Active
Staphylococcus aureus [4]
  Activity: Active
Staphylococcus aureus [5]
  MIC: 2 µg/mL (≈ 4.02 µM)
Staphylococcus aureus [6]
  Activity: 80%
Staphylococcus aureus [7]
  MIC: 1 µg/mL (≈ 2.01 µM)

## C=C1[C@H]2CC[C@@]3(C=CC(=O)[C@@](C)(CCC(=O)Nc4c(O)ccc(C(=O)O)c4O)[C@@H]3C2)[C@H]1O [PLATENCIN A3]
Staphylococcus aureus [8]
  MIC: 8 µg/mL (≈ 18.1 µM)
Staphylococcus aureus [9]
  MIC: 8 µg/mL (≈ 18.1 µM)
Staphylococcus aureus [10]
  MIC: 8 µg/mL (≈ 18.1 µM)
Staphylococcus aureus [11]
  MIC: 8 µg/mL (≈ 18.1 µM)

## C=C1C[C@@]23C=CC(=O)[C@@](C)(CCC(=O)Nc4c(O)ccc(C(=O)O)c4O)[C@@H]2C[C@@H]1CC3 [PLATENCIN]
Staphylococcus aureus [12]
  MIC: 32 µg/mL (≈ 75.2 µM)
Escherichia coli [1]
  Activity: Active
Staphylococcus aureus [13]
  MIC: 8 µg/mL
Staphylococcus aureus [14]
  Activity: inactive
Escherichia coli [15]
  Ratio: 1.12
Staphylococcus aureus [2]
  MIC: 1 µg/mL (≈ 2.35 µM)
Staphylococcus aureus [16]
  Activity: Active
Escherichia coli [17]
  deltaH: -2.84 kcal/mol
[3]
  Activity: Active
[18]
  Kd: 0.027 µM
Staphylococcus aureus [4]
  Activity: Active
Staphylococcus aureus [5]
  MIC: 1 µg/mL (≈ 2.35 µM)
Staphylococcus aureus [7]
  MIC: 1 µg/mL (≈ 2.35 µM)
Escherichia coli [19]
  MIC: 4 µg/mL (≈ 9.4 µM)
Escherichia coli [20]
  -TdeltaS: -7.44 kcal/mol
[21]
  IC50: 4.6 µM
Escherichia coli [22]
  deltaG: -10.3 kcal/mol
[23]
  IC50: 9.2 µM
Enterococcus faecalis
  MIC: 2 µg/mL (≈ 4.7 µM)
Staphylococcus aureus [24]
  MIC: > 32 µg/mL
